SR-BI DiI inh: inhibitors of SR-BI mediated HDL lipid uptake, primary screen, ldlA[mSR-BI] cells, fluorescence, single point; inhibition, % at 12.5 µM; hit rate 0.96% among 320,000; ldlA[mSR-BI] CHO cells, DiI-HDL uptake fluorescence, 3 h; Scavenger receptor class B member 1 (Mus musculus), Q61009; AID 488896, 2010;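 active = mean replicate inhibition of at least 70% and a set share of replicates each scoring 70 or more; inconclusive = meets just one of the two criteria; inactive = fails both criteria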;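 note: 0% = median of neutral control wells and 100% = median of positive control wells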
PKA-R2B act: activators of PKA-R2B holoenzyme, primary screen, biochemical, fluorescence polarization, Cy5-IP20, human | PKA-R2B holoenzyme dissociation; R2B truncated from residue 108, S112A mutant; 0% DMSO only, 100% 113 µM cGMP | cAMP-dependent protein kinase catalytic subunit beta (Homo sapiens) + cAMP-dependent … | AID 504700, 2011 | activation, % at 11.4 µM | hit rate 0.079% among 340,000;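 active = activation above a cutoff set at the mean over all compounds plus 3 SD, cut at about 18% in these data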;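 note: higher means more holoenzyme dissociation and a rise in polarization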
dFosB act-1: activators of delta FosB homodimer, primary screen, biochemical, fluorescence polarization, TAMRA-CDK5 oligo, single point; Protein FosB (Mus musculus), P13346; purified delta FosB; percent of positive-control signal above neutral wells; activation, % at 25 µM; hit rate 0.99% among 340,000; AID 493131, 2011;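 active = mean activation above about 17%, with every replicate also reaching it, limit read from the data, passing the limit was not always enough; inconclusive = only one of the two conditions met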
PKA-R1A act: activators of PKA-R1A holoenzyme, primary screen, biochemical, fluorescence polarization, Cy5-IP20, bovine R1A, mouse PKAc; PKA-R1A dissociation; scaled: DMSO 0%, 113 µM cGMP 100%; AID 504707, 2011; cAMP-dependent protein kinase type I-alpha regulatory subunit (Bos taurus) + …; hit rate 0.083% among 340,000; activation, % at 11.4 µM;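 active = percent activation above the mean of all tested compounds plus 3 SD, cut at about 19% in these data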;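 note: higher means more PKAc released from R1A so a rise in polarization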
SR-BI DiI-HDL act: activators of SR-BI mediated DiI-HDL uptake, primary screen, ldlA[mSR-BI] CHO cells, DiI fluorescence. hit rate 0.096% among 320,000. 3 h; 100 = double the neutral-control signal. AID 504775, 2011. activation, % at 12.5 µM;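 active = mean replicate activation of at least 60% and every replicate at or above 60%; inconclusive = mean or all-replicate condition met, but not both; inactive = mean below 60% and not all replicates reaching 60%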;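 note: 0% = median plate neutral-control signal and 100% = twice that signal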
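Material – SR-BI-overexpressing, LDLR-lacking CHO cells · Medium – BSA-supplemented, HEPES-buffered Ham's F12, pH 7.4 · Doses – single concentration · Times – compound with DiI-HDL co-incubation, 3 h at 37 °C · Measured by – bottom-read fluorescence, 550/595 nm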
CDK5 p35 inh: inhibitors of human CDK5/p35 kinase, primary screen, biochemical, single concentration; Cyclin-dependent kinase 5 (Homo sapiens) + Cyclin-dependent kinase 5 activator 1 (Homo …; Recombinant CDK5/p35, ADP-Glo luminescence, 60 min; inhibition, % at 10 µM; hit rate 0.01% among 330,000;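 active = highest replicate inhibition of at least 50% and at least 75% of replicates reaching 50%; inconclusive = only one of the two criteria met; inactive = both criteria failed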;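 note: plate controls were DMSO neutral control for no effect and GW8510 at 10 µM for full effect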
Target sequence (Q00535 whole entry, looked up): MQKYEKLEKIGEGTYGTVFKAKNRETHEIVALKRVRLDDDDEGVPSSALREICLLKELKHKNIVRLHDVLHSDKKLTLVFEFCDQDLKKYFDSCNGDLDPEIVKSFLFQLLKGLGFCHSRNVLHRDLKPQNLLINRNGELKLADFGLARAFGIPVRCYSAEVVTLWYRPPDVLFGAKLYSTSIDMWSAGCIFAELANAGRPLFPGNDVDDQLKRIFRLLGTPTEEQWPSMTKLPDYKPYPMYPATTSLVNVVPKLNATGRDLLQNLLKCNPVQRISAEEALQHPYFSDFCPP
Target sequence (Q15078 whole entry, looked up): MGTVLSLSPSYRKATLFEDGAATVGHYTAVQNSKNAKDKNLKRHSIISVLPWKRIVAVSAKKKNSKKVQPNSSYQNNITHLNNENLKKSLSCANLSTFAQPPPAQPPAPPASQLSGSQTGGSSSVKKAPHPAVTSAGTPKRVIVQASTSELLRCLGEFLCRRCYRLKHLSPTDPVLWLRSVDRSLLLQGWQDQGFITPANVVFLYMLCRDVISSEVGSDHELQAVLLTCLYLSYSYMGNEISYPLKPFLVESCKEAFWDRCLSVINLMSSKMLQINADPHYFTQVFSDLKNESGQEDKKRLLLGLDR
dFosB act-2: activators of mouse delta FosB DNA binding, confirmation, biochemical, fluorescence polarization, TAMRA-CDK5 oligo, cherry-picked samples; activation, % at 24.9 µM; shares compounds with dFosB act-1; purified delta FosB; normalised: neutral wells 0, positive control 100; 2,400 tested, under 10 active;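 active = highest replicate activation at or above 34% and every replicate reaching that threshold; inconclusive = meets only one of the two criteria; inactive = meets neither criterion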;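 note: higher polarization means more probe DNA bound by delta FosB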
The depositor's hits bear a star; u = inconclusive; x = no result given. Compounds with a hit are over-represented: about 2.1% of the library has one in this group of screens.

SMILES	SR-BI DiI inh	PKA-R2B act	dFosB act-1	PKA-R1A act	SR-BI DiI-HDL act	CDK5 p35 inh	dFosB act-2
O=C(NC1CCCC1)C(c1ccccc1)N(Cc1ccccc1)C(=O)c1csnn1 (configuration not stated)	-12	-2	-7	1	12	-2	x
COc1ccc(CCN2CC(C(=O)N3CCSCC3)CCC2=O)cc1 (configuration not stated)	-8	1	-16	-7	8	0	x
O=C(NN1C(=O)/C(=C/c2ccc(O)c(O)c2)SC1=S)c1ccccc1	48	-2	7	-13	-48	5	x
CCOc1cccc(/C=N/NC(=O)c2cc(C3CC3)[nH]n2)c1O	39	1	8	2	-39	8	x
COc1ccccc1NC(=O)CON=C(N)CC(=O)NC1CCCCC1	-16	-3	-8	-12	16	0	x
CC(=O)Nc1ccc(C(=O)N/N=C/c2ccccc2OC(=O)c2ccc(Cl)cc2)cc1	52	-5	-4	-16	-52	-2	x
Nc1nc(-c2ccccc2)c(CCCOc2ccc(NC(=O)CBr)cc2)c(=O)[nH]1	18	-1	-4	10	-18	-3	x
COc1ccc(/C=N/n2c(=O)[nH]c3c([nH]c4ccc(Br)cc43)c2=O)cc1CN1CCOCC1	2	0	28*	12	-2	-1	3
COc1ccc(-c2csc(NC(=S)NC(=O)c3ccco3)n2)cc1	4	7	47*	10	-4	-1	-4
C[C@H]1CN([C@@H](C)CO)C(=O)c2cccc(NC(=O)Nc3ccc(C(F)(F)F)cc3)c2O[C@@H]1CN(C)S(=O)(=O)c1ccccc1	-5	-9	29*	-10	5	2	4
CC(=O)Nc1ccc(Nc2cc(C)nc3c(-c4ccc(Cl)cc4)cnn23)cc1	12	-11	18*	1	-12	0	-7
O=C(NC(Cc1ccccc1)c1nc2ccccc2[nH]1)c1ccc(Cl)c([N+](=O)[O-])c1 (configuration not stated)	0	-9	31*	-6	0	1	0
Cc1ccc(-n2nc3c(=O)n(C(C)C(=O)NCc4ccccc4Cl)nc(C)c3c2C)cc1 (configuration not stated)	69	-8	28*	-3	-69	1	1
COc1ccc(C)cc1Nc1nc(N)c2ccccc2n1	3	1	27*	7	-3	-2	1
COc1ccc2c(Cl)c(C(=O)N/N=C/c3ccc4c(c3)OCO4)sc2c1	x	0	34*	0	x	-1	0
O=C(NCCc1nc2ccccc2[nH]1)/C(=C/c1ccc2c(c1)OCO2)NC(=O)c1ccc(Cl)cc1Cl	9	0	20*	-14	-9	0	1
O=S(CC1CC1(Cl)Cl)CC1CC1(Cl)Cl (configuration not stated)	-27	-6	4	-6	27	0	x
Cc1ccccc1NC(=O)c1ccc(F)c(S(=O)(=O)N2CCN(c3ccccn3)CC2)c1	21	-2	19*	5	-21	-1	0
COc1cc(C(=O)Nc2ccc(Oc3ncnc4sc(-c5ccccc5)cc34)cc2)cc(OC)c1OC	65	-1	68*	-9	-65	-3	6
CCCOc1ccc(-c2c(C(=O)N/N=C/c3ccc(OCC)cc3)nnn2-c2nonc2N)cc1	62	-7	1	-2	-62	-2	x

Source: PubChem BioAssay
